Results as given in ChEMBL document CHEMBL5038647, “Elastase Inhibitor Cyclotheonellazole A: Total Synthesis and In Vivo Biological Evaluation for Acute Lung Injury” (J Med Chem, 2022).
Values joined by “and” are separate entries in the source; they are usually repeats but may differ in a detail not shown here. Identical values can stand only once. Active and inactive are the calls of the source. The calls are words filed in the database; no cut-off is given here. *1 amine or outer side, *2 acyl side, *3 side chain or, on linkers, in order; H or OH if unused. Where a SMILES comes first, the peptide text is derived from it. Bridges are numbered along the chain shown (N, C = ends). [ ]: non-standard residue; d: D form. The star is where a group is joined. X2 = O=C(/C=C/c1csc([C@H](Cc2ccc(O)cc2)N[*:1])n1)[*:2]; X1 = CC[C@H](C)[C@H](N[*:1])C(=O)C(=O)[*:2]; X3 = CC[C@H](C)[C@H](N[*:1])C(O)C(=O)[*:2]; Benzoyl(4-OH) = O=C(c1ccc(O)cc1)*; Cya = N[C@@H](CS(=O)(=O)O)C(=O)O; MeOSuc = COC(=O)CCC(=O)*; Nva = CCC[C@H](N)C(=O)O; Dap = NC[C@H](N)C(=O)O; CH2Cl = ClC*

How the values were obtained:
Mus musculus [1] = assay: Antiinflammatory activity against bleomycin-induced acute lung injury C57BL/6 mouse model assessed as fold reduction in lung edema by measuring thickness of the alveolar deterioration at 30 mg/kg, ip administered for upto 5 days by HE-staining relative to control; type: functional; details: time day <=5
Method in brief: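 Male C57BL/6J mice, 8 weeks old, n = 8/group. ALI induced by intratracheal BLM (4 mg/kg, in 0.1 mL saline) under chloral hydrate anaesthesia; sham controls got saline. Drug given ip at 30 mg/kg in 10% DMSO/90% saline daily for up to 5 days. Sacrifice on day 6; right lung formalin-fixed, 4 μm HE sections, three images per lung, blinded histologist scoring; dead animals excluded.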

Mus musculus [2] = assay: Antiinflammatory activity against bleomycin-induced acute lung injury C57BL/6 mouse model assessed as reduction in inflammatory cell infiltration in lung at 30 mg/kg, ip administered for upto 5 days by HE-staining based assay; type: functional, organism-based; details: time day <=5
Method in brief: (§1)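 Male C57BL/6J mice, 8 weeks old, n = 8 per group, anaesthetised with chloral hydrate. ALI was induced by intratracheal BLM 4 mg/kg in 0.1 mL saline; controls received saline. Drug was given at 30 mg/kg ip daily for up to 5 days in 10% DMSO/90% saline (vehicle alone for controls), with sacrifice on day 6. Right lungs were formalin-fixed, sectioned at 4 μm and HE-stained. A histologist scored three images per lung blind; dead animals were excluded.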

[3] = Inhibition of elastase (unknown origin); set-up: species or system Homo sapiens
Method in brief: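 EnzChek kit, DQ elastin substrate 25 μg/mL with porcine pancreatic elastase 0.4 U/mL or human neutrophil elastase 0.2 U/mL. Increasing inhibitor concentrations, 40 min at room temperature in the dark. Fluorescence read at ex 485/em 535 nm. Three repeats; paired Student's t test against controls.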

Mus musculus [4] = assay: Antiinflammatory activity against bleomycin-induced acute lung injury C57BL/6 mouse model assessed as reduction in pathological changes in lung at 30 mg/kg, ip administered for upto 5 days by HE-staining based assay; type: functional, organism-based; details: time day <=5; method in brief: as §1
[5] = Inhibition of porcine pancreatic elastase incubated for 40 mins in presence of DQ elastin substrate by fluorescence multiwell plate reader; set-up: species or system Sus scrofa
Method in brief: (§2)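 Fluorescence elastase assay with DQ elastin substrate at 25 μg/mL and either porcine pancreatic elastase at 0.4 U/mL or human neutrophil elastase at 0.2 U/mL. Enzyme, substrate and increasing inhibitor concentrations were incubated 40 min at rt in the dark, then read at ex 485/em 535 nm. Each experiment was run three times; paired Student's t test against controls.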

Mus musculus [6] = assay: Antiinflammatory activity against bleomycin-induced acute lung injury C57BL/6 mouse model assessed as reduction in lung edema by measuring reduction in lung wet/dry ratio at 30 mg/kg, ip administered for upto 5 days relative to control; type: functional, organism-based; details: time day <=5
Method in brief: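 Same BLM model: C57BL/6J males, intratracheal BLM 4 mg/kg, then 30 mg/kg ip daily up to 5 days in 10% DMSO/90% saline, sacrifice day 6, n = 8 per group. Left lungs were weighed immediately, dried at 78 °C for 48 h to stable weight and reweighed to give the wet/dry ratio. Dead animals were excluded.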

[7] = Inhibition of elastase (unknown origin) at 1.25 uM by fluorescence microtiter plate method relative to control; details: Homo sapiens
Method in brief: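 Single-concentration screen: elastin substrate and elastase were incubated with test compounds at 1.25 μM in the EnzChek fluorescence elastase format (40 min, rt). Activity was read against controls, with three repeats.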

Homo sapiens = species on record: Homo sapiens; assay: Inhibition of elastase (unknown origin) at 2.5 uM by fluorescence microtiter plate method relative to control
Method in brief: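 Elastin substrate plus elastase incubated with a single inhibitor level (reference inhibitor MeOSu-AAPV-CMK at 2.5 μM, others at 1.25 μM). EnzChek DQ elastin fluorescence, ex 485/em 535 nm, 40 min at room temperature. Three repeats.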

[8] = Cytotoxicity against human 293T/ACE2 cells assessed as reduction in cell viability upto 100 uM incubated for 24 hrs by CCK-8 assay; type: toxicity, cell-based; details: 293t/ace2, 24 h
Method in brief: (§3)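 Cells (ACE2-overexpressing 293T stable line or BEAS-2B lung epithelial) were seeded at 1 × 10^4 per well and left about 12 h to adhere. They were exposed to graded compound concentrations for 24 h. CCK-8 was added and incubated 2 h at 37 °C, then OD450 read. Viability was expressed as percentage; IC50 was computed.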

Neutrophil elastase [9] = target: T1, Neutrophil elastase (Homo sapiens, UniProt P08246); assay: Inhibition of human neutrophil elastase incubated for 40 mins in presence of DQ elastin by fluorescence microtiter plate method
T1 sequence (P08246 whole entry): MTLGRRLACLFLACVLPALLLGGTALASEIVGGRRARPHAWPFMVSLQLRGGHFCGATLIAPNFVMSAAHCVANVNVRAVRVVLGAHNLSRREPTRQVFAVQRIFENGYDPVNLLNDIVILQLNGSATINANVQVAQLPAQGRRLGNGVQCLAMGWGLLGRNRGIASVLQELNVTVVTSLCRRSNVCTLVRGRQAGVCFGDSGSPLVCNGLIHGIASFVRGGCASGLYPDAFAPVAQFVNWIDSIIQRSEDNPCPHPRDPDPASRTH

Neutrophil elastase [10] = target: T1, Neutrophil elastase; assay: Inhibition of human neutrophil elastase; method in brief: as §2
BEAS-2B = assay: Cytotoxicity against human BEAS-2B cells assessed as reduction in cell viability upto 100 uM incubated for 24 hrs by CCK-8 assay; type: toxicity, cell-based; method in brief: as §3

inhibition [7]	Structure (SMILES)	fold change (FC) (Mus musculus [1])	Activity (Mus musculus [2])	Activity (Mus musculus [4])	IC50 [5] [nM]	Activity (Mus musculus [6])	other results
–	CC(C)(C)C(=O)Oc1ccc(S(=O)(=O)Nc2ccccc2C(=O)NCC(=O)O)cc1	1	Active	Active	2960	Active	IC50 [3]: 44 nM
46.6%	CCC[C@@H]1NC(=O)[C@@H](NC(=O)[C@H](C)NC(=O)CNC(=O)c2ccc(O[Si](C)(C)C(C)(C)C)cc2)CNC(=O)[C@H](CS(=O)(=O)O)NC(=O)/C=C/c2csc(n2)[C@H](Cc2ccc(O[Si](C)(C)C(C)(C)C)cc2)NC(=O)C(=O)[C@H]([C@@H](C)CC)NC1=O	–	–	–	–	–	–
–	COC(=O)CCC(=O)N[C@@H](C)C(=O)N[C@@H](C)C(=O)N1CCC[C@H]1C(=O)N[C@H](C(=O)CCl)C(C)C (MeOSuc-AAPV-CH2Cl)	–	–	–	–	–	inhibition (Homo sapiens): 23.2%
94%	CCC[C@@H]1NC(=O)[C@@H](NC(=O)[C@H](C)NC(=O)CNC(=O)c2ccc(O)cc2)CNC(=O)[C@H](CS(=O)(=O)O)NC(=O)/C=C/c2csc(n2)[C@H](Cc2ccc(O)cc2)NC(=O)C(O)[C@H]([C@@H](C)CC)NC1=O (some centres undefined) ({Benzoyl(4-OH)}-GA[Dap][Nva][X3][X2][Cya]; lactam 3-C)	–	–	–	–	–	–

Structure (SMILES)	inhibition [7]	fold change (FC) (Mus musculus [1])	Activity (Mus musculus [2])	Activity (Mus musculus [4])	IC50 [5] [nM]	Activity (Mus musculus [6])	other results
CCC[C@@H]1NC(=O)[C@@H](NC(=O)[C@H](C)NC(=O)CNC(=O)c2ccc(O)cc2)CNC(=O)[C@H](CS(=O)(=O)[O-])NC(=O)/C=C/c2csc(n2)[C@H](Cc2ccc(O)cc2)NC(=O)C(=O)[C@H]([C@@H](C)CC)NC1=O.[Na+] ({Benzoyl(4-OH)}-GA[Dap][Nva][X1][X2][Cya]; lactam 3-C)	3.6% and 3.8%	1	Active	Active	114	Active	Activity [8]: Non-Toxic; IC50 (Neutrophil elastase [9]): 321 nM; IC50 (Neutrophil elastase [10]): 0.034 nM; Activity (BEAS-2B): Non-Toxic
